According to paper PMC4437839 (Chemical research in toxicology, 2015):
“Also recorded” adds a separate entry of the source.

Columns and labels:
2′-Deoxyguanosine (dG) = assay: Trapping reactive N-oxidized electrophiles of PhIP with dG; conditions: 42 nmol, dG 1 mg/mL, pH 8.0, 37 °C, 1 h; total ion counts at MS3 (Fig. 3)
albumin in human plasma = albumin in human plasma (Homo sapiens, UniProt P02768); conditions: for level of LQQC*[SOPhIP]PF formed, comparison between the three metabolites: albumin in human plasma or commercial human albumin, p=0.231, one-way ANOVA; for LQQC*[SO2PhIP]PFEDHVK levels, N-acetoxy-PhIP versus HONH-PhIP: human plasma, p>0.05, t-test
Sequence of albumin in human plasma (P02768 25-609): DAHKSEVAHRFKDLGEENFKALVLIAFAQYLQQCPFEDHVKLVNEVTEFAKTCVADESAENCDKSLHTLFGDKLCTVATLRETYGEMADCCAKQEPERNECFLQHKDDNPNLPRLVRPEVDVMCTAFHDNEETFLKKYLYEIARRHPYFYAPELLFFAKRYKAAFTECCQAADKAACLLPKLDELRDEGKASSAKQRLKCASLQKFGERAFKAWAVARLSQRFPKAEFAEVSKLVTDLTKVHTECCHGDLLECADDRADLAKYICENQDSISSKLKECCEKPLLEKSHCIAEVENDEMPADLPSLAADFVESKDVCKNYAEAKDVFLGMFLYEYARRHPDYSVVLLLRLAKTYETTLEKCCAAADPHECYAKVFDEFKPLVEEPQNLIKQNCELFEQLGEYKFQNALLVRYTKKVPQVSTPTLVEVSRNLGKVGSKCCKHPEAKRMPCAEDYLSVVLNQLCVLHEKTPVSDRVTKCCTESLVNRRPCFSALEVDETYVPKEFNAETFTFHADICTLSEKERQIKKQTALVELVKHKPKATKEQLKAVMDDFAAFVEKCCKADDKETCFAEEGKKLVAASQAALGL

NAT1 = conditions: cited from earlier work
NAT2 = conditions: cited from earlier work
SULT1A1 = conditions: cited from earlier work
[1] = molecular target: albumin in human hepatocytes culture (Homo sapiens, UniProt P02768); assay: Albumin PhIP adducts and Cys34SO3H in human hepatocytes; format: cell-based
Sequence of albumin in human hepatocytes culture (P02768 25-609): as above
Summary of the method: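 Primary human hepatocytes (two-step collagenase perfusion) seeded at 3×10^6 viable cells/19.5-cm2 dish in Williams' medium with βME-pre-reduced human albumin (1 g/L) replacing FCS; exposed 24 h to PhIP or 1:1 PhIP:[2H5]-PhIP (50 µM). Medium albumin ethyl acetate-extracted, ethanol-precipitated, kit-isolated, desalted; trypsin/chymotrypsin digested (37 °C, 20 h); C18 SPE; mass-tag data-dependent, then targeted UPLC-ESI/MS2.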

Hb = conditions: humans, radiolabelled 14C-PhIP; cited from earlier work
albumin = conditions: humans; cited from earlier work
[2] = N-sulfooxy-PhIP modified albumin, unpublished observations

Cn1c(NO)nc2ncc(-c3ccccc3)cc21 [HONH-PhIP, 2-hydroxyamino-1-methyl-6-phenylimidazo[4,5-b]pyridine]
relative amount of dG-C8-PhIP formation (2′-Deoxyguanosine (dG)): lastly | level of LQQC*[SOPhIP]PF formed, comparison between the three metabolites (albumin in human plasma): no statistically significant difference | LQQC*[SO2PhIP]PFEDHVK levels, N-acetoxy-PhIP versus HONH-PhIP (albumin in human plasma): no significant difference | bioactivation by NAT1 (NAT1): poorly bioactivated | bioactivation by NAT2 (NAT2): poorly bioactivated | bioactivation by SULT1A1 (SULT1A1): highly effective

CC(=O)ONc1nc2ncc(-c3ccccc3)cc2n1C [N-acetoxy-PhIP, N-(acetyloxy)-2-amino-1-methyl-6-phenylimidazo[4,5-b]pyridine, reference compound]
relative amount of dG-C8-PhIP formation (2′-Deoxyguanosine (dG)): greatest amount | level of LQQC*[SOPhIP]PF formed, comparison between the three metabolites (albumin in human plasma): no statistically significant difference | LQQC*[SO2PhIP]PFEDHVK levels, N-acetoxy-PhIP versus HONH-PhIP (albumin in human plasma): no significant difference

Cn1c(NOS(=O)(=O)O)nc2ncc(-c3ccccc3)cc21 [N-sulfooxy-PhIP, N-sulfooxy-2-amino-1-methyl-6-phenylimidazo[4,5-b]pyridine]
relative amount of dG-C8-PhIP formation (2′-Deoxyguanosine (dG)): lower level | level of W[PhIP] adduct relative to signal of C[SO2PhIP] (albumin in human plasma; 3-enzyme digest, ion counts (Fig. 7)): about half | ion counts of H[PhIP], fold lower than counts of W[PhIP] (albumin in human plasma; [2]): 5 folder | ion counts of H[PhIP], fold lower than ion counts of C[SO2PhIP] (albumin in human plasma; [2]): 10 fold | level of LQQC*[SOPhIP]PF formed, comparison between the three metabolites (albumin in human plasma): no statistically significant difference | level of Trp[PhIP] relative to N-acetoxy-PhIP or HONH-PhIP treated human plasma (albumin in human plasma; pronase E/leucine aminopeptidase/prolidase digest, ion counts (Fig. 7B)): 3 x

Cn1c(N)nc2ncc(-c3ccccc3)cc21 [PhIP, 2-amino-1-methyl-6-phenylimidazo[4,5-b]pyridine]
PhIP and 5-HO-PhIP in the proteolytic digests of albumin ([1]; PhIP 50 µM, 24 h (Figs. 8A, 8B)): detected | Y*[desaminoPhIP]TK (Tyr411) and LQQC*[desaminoPhIP]PF (Cys34) adducts ([1]; PhIP 50 µM, tryptic/chymotryptic digest (Fig. 9)): both adducts were identified | albumin-PhIP peptide adducts at Cys34 or Trp214 ([1]; PhIP or PhIP:[2H5]-PhIP 50 µM, 24 h, data-dependent and targeted MS2): failed to detect; also recorded: below the limit of detection | LQQC*[SO2PhIP]PFEDHVK after m-CPBA oxidation of albumin ([1]; albumin isolated from hepatocytes, targeted MS2): failed to detect; also recorded: not detected | PhIP binding to Hb (Hb): very low | binding of PhIP to albumin (albumin): up to several percent of the ingested dose
